The list is not random: actives were taken first. Their share in the collection is about 3.7%.
14-3-3 Bad PPI – disrupts binding of bovine 14-3-3 zeta to phospho-Bad peptide. inhibition, % at 21.7 µM. TR-FRET 14-3-3zeta/Dy647-pBad peptide displacement, 1 h. hit rate 0.71% among 220,000;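 active means inhibition above about 70%, limit read from the data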;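 further: 0% = full 14-3-3 plus peptide FRET controls and 100% = background without 14-3-3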
NCF1 inh – inhibitors of human p47phox binding | P14598 | p47phox/p22phox peptide binding, fluorescence polarization, 2 h | inhibition, % at 24.7 µM | hit rate 0.53% among 220,000 | AID 1274;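 further: 0% = p47phox with labelled peptide and 100% = labelled peptide alone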
WT yeast gro inh – growth inhibition of WT yeast, mitochondrial fusion screen; mitochondrial fusion phenotypic screen, WT strain; inhibition, % at 10 µM; hit rate 2.1% among 190,000; in the data active means inhibition above about 58%; tested in S. cerevisiae
eIF4E 4G PPI – blocks eIF4E binding to eIF4G | P63073+Q04637 | TR-FRET eIF4E-eIF4GI(517-606) binding, 2 h | inhibition, % at 21.7 µM | hit rate 0.37% among 220,000;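 further: 0% = full FRET control wells and 100% = background wells lacking eIF4GI fragment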
RBBP9 inh – human RBBP9 hydrolase inhibition. recombinant RBBP9, FP-Rh probe fluorescence polarization. inhibition, % at 7.94 µM. hit rate 0.2% among 220,000. AID 1515;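 active means inhibition above the campaign mean of all tested compounds plus 3 SD, cut at about 14% in these data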;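 further: plate controls were DMSO wells with RBBP9 for no effect and wells lacking RBBP9 protein for full effect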
Target sequence (O75884 whole entry, looked up): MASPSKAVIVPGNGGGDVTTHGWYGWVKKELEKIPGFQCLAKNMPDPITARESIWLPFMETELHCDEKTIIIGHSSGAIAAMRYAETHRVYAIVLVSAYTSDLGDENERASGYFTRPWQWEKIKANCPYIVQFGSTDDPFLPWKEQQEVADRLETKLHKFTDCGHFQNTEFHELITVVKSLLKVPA
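Assay system: recombinant human RBBP9; Reagent: Serine-hydrolase probe FP-Rh, 375 nM pre-mixing; Doses: 7.94 µM single dose, 0.794% DMSO; Incubation: 30 min then 45 min, 25 °C; Detection: fluorescence polarization (mP), excitation 525 nm, emission 598 nm; Evaluation: percent inhibition from mP, scaled between DMSO and no-protein wells.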
EBV gp42 inh – EBV gp42 inhibition; hit rate 0.42% among 220,000; Fluorescence polarization binding assay, mP read-out; AID 1085; inhibition, % (tested at 21.74 µM); Q1HVG2; in the data active means inhibition above about 50%
Target sequence (Q1HVG2 whole entry, looked up): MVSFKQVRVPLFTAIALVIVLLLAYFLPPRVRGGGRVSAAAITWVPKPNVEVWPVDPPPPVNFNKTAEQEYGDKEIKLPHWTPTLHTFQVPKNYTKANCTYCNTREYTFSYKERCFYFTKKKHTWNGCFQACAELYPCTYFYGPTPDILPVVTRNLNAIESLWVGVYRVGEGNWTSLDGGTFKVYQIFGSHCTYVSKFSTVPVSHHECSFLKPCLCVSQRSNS
Starred values were filed as active, the others as inactive; . = no result given.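 How the source made its calls, unless noted: active means inhibition above about 30% (limit read from the data); inactive means the rest.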

SMILES	14-3-3 Bad PPI	NCF1 inh	WT yeast gro inh	eIF4E 4G PPI	RBBP9 inh	EBV gp42 inh
O=C(CCCCCn1c(=S)[nH]c2cc3c(cc2c1=O)OCO3)N1CCN(C(=O)c2ccco2)CC1	-12	5	69*	4	1	-20
Cc1cc(=O)n2[nH]c(-c3ccc(F)cc3)cc2n1	4	-2	60*	-4	-6	-4
CCOC(=O)/C(C#N)=C(\O)c1ccc(NC(=O)c2ccc([N+](=O)[O-])cc2)cc1	-4	-1	.	2	-3	-12
O=C(COc1ccccc1)NCC(=O)N/N=C/c1ccc(O)cc1O	-2	-9	.	-9	-2	-7
CCn1ccnc1CN1CCc2c([nH]c3ccccc23)C1C1CCCCC1 (stereo not drawn)	-10	-7	65*	1	3	9
Cc1nn(CC2CC2)c(=O)n1-c1ccccc1	-6	3	-5	2	-13	-7
COc1ccc(-c2cc3nc(-c4ccccc4)cc(N4CCC(O)CC4)n3n2)cc1	-9	-31	62*	2	-17	6
O=C(c1ccc2c(c1)OCO2)N(Cc1cccs1)C1(C(=O)NC2CCCCC2)CCCCC1	2	-10	62*	7	-14	0
c1ccc(-c2noc(-c3cccc4ccccc34)n2)cc1	4	-25	67*	4	-5	-12
N#CC1=C(N)NC(SCC(=O)c2ccc(Cl)cc2)=C(C#N)C12CCCC2	-4	-12	17	-7	-13	-12
CCCc1nc(SCC(=O)N2CCC(Cc3ccccc3)CC2)c2c(=O)n(C)c(=O)n(C)c2n1	-2	-5	81*	3	1	5
O=c1[nH]c(S)c(/C=C2\C=Nc3ccccc32)s1	13	-5	.	-1	-1	63*
COCCN(C(=S)Nc1cc(C)cc(C)c1)C(C)c1ccco1 (stereo not drawn)	-17	7	61*	-6	1	11
O=C(Nc1ccc(OC(F)(F)C(F)F)c(NC(=O)c2cccc(F)c2)c1)c1cccc(F)c1	-5	-2	-4	12	-5	12
Cn1c(=O)c(N)c2c3c(c(Br)ccc31)C(=O)c1ccccc1-2	-1	-24	.	-3	0	171*
CC(C)N(C(=S)Nc1cccc(C(F)(F)F)c1)C(C)c1ccccn1 (stereo not drawn)	-7	-6	74*	1	-2	-10
Cc1nn(C(C)(C)C)c(OC(=O)c2ccco2)c1Sc1ccccc1	2	-12	-22	6	8	-15
O=S(=O)(c1ccc(-c2ccon2)s1)N1CCN(CCN2CCOCC2)CC1	-3	1	.	-2	-9	-6
CCOc1cc(C=C2C(=O)c3ccccc3C2=O)ccc1OCC(=O)Nc1ccc(C)cc1	29	29	-9	2	-6	88*
Cc1ccc(-c2nnc(Oc3ccc(NC(=O)c4ccccc4)cc3)c3ccccc23)cc1	23	43*	0	13	-10	18
Cc1ccc(C)c(NC(=S)Nc2ncccc2C)c1	-3	-11	68*	1	-2	-7
COc1ccc(C2CC(c3ccccc3)=NN2c2ccc(S(N)(=O)=O)cc2)cc1OC (stereo not drawn)	16	15	5	2	-7	-10
O=C(/C(=C/O)N=Nc1ccccc1)c1ccncc1	6	0	2	2	-7	7
Cc1ccc(C(=O)OCC(=O)c2c[nH]c3ccccc23)cc1S(=O)(=O)N1CCCCC1	8	-55	9	3	-19	-10
COC(=O)CNc1cccc(C(F)(F)F)c1	-7	-6	-5	0	-1	-7
O=C(/C=C/c1ccco1)N(c1ccccn1)c1ccccn1	2	-8	9	34*	-8	18
Cc1[nH]n(-c2ccc([N+](=O)[O-])cc2)c(=O)c1C=NCCN1CCN(C(=O)C(C)C)CC1	-3	-3	63*	4	-8	6
CN(C)CCNC(=S)Nc1ccccc1C(C)(C)C	-8	-6	-5	-1	1	3
Cc1ccc(C(=O)/C=C/c2cn(CN3CCN(C)CC3)c3ccccc23)cc1	-7	-23	84*	-1	-4	-43
Cc1ccccc1Nc1nc(-c2sc(NC(=O)c3cccc(Cl)c3)nc2C)cs1	44	-22	0	-27	-10	-12

Source: PubChem BioAssay (several laboratories)
